Active and inactive are the calls of the source. No cut-off for these calls is given here.

As a reminder, the inhibition is the percentage by which the read-out fell short of the control.

A short description of assay [1]: Inhibition of synthetic AcPHF6 peptide aggregation in pH 7.4 phosphate buffer assessed as reduction in fluorescence intensity at 10 uM and measured every minute over 2 hrs by ThT fluorescence assay relative to control. In outline: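 Fluorescence read every minute for 2 h, ex 440/em 480 nm. Intrinsic compound fluorescence corrected with peptide-free blank wells. Hexaplicate; % inhibition versus peptide-only control.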

Assay [2] in a line: Displacement of ThT from AcPHF6 in pH 7.4 phosphate buffer at 1:1 compound:ThT ratio. In outline:
(§1)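 Preformed AcPHF6 fibers (1 mM peptide left 24 h in deionised water) added to give 100 μM fibers with 10 μM ThT in 50 mM phosphate buffer pH 7.4, ≤0.5% DMSO; compound 10 μM (1:1 with ThT). Emission spectra recorded shortly after fiber addition, excitation 440 nm; % decrease calculated from emission intensity at 480 nm.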

Assay [3] can be described thus: Displacement of ThT from AcPHF6 in pH 7.4 phosphate buffer assessed as reduction in fluorescence intensity relative to control. The note with it: dose 10.0 µM. In outline: as §1
Assay [4] in a line: Inhibition of synthetic AcPHF6 peptide aggregation in pH 7.4 phosphate buffer assessed as reduction in beta sheet formation at 100 uM incubated for 2 hrs by circular dichroism spectroscopy. In outline: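 CD samples: 100 μM AcPHF6 in 50 mM phosphate buffer, compound with <0.2% DMSO, 1 mm quartz cell. Spectra taken after 2 h at room temperature, 260–190 nm, 1 nm resolution, 1 s per point, 10 nm bandwidth. Compound level is printed as 10 μM in methods and 100 μM in legend.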
In general terms: Circular dichroism is the unequal absorption of left and right circularly polarised light.

The nature of assay [5]: Inhibition of synthetic AcPHF6 peptide aggregation in pH 7.4 phosphate buffer assessed as reduction in beta sheet fibrillation at 100 uM incubated for 24 hrs by atomic force microscopy analysis. In outline: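 AFM imaging of samples taken from the CD preparations after 24 h fibrillation at room temperature; 100 μM AcPHF6 alone or with compound at 100 μM.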

On to `O=C1/C(=C/c2ccc(O)c(O)c2)Cc2cc(O)cc(O)c21`, for which the inhibition is 78% in assay [1] and 65% in assay [3]. Also, the inhibition entry in assay [2] is “Active”.

As for `COc1cccc(/C=C2\Oc3c(OC)cccc3C2=O)c1`, the inhibition in assay [1] worked out at 69%; in assay [3], 45%. Moreover, the inhibition entry in assay [2] was “Active”.

As to `O=C1/C(=C/c2ccc(O)cc2O)Oc2cc(O)cc(O)c21`, the inhibition in assay [1] is 94%; in assay [3], 89%. Besides, the inhibition entry in assay [2] was “Active”.

In the case of `O=C1/C(=C/c2ccc(O)c(O)c2)Oc2cc(O)cc(O)c21`, the figures for the inhibition in assay [1] and in assay [3] were 93% and 85%, respectively. In addition, the inhibition result in assay [2] was “Active”.

For the compound `O=C1/C(=C/c2cc(O)c(O)c(O)c2)Cc2c(O)cccc21`, the results for the inhibition in assay [1] and in assay [3] were 83% and 78%, respectively. In addition, the inhibition result in assay [2] and in assay [4] was “Active” throughout.

For `O=C1/C(=C/c2cc(O)c(O)c(O)c2)Cc2cc(O)cc(O)c21`, the inhibition in assay [1] was 87%; in assay [3] it was 90%. The inhibition entry in assay [2] and in assay [4] was “Active” each time.

With `O=C1/C(=C/c2cc(O)c(O)c(O)c2)Oc2ccccc21`, the inhibition in assay [1] is 68%; in assay [3], 70%. Moreover, the inhibition result in assay [2] was “Active”.

With `O=C1/C(=C/c2cc(O)c(O)c(O)c2)Cc2ccccc21`, the figures for the inhibition in assay [1] and in assay [3] were 71% and 42%, respectively. In addition, the inhibition result in assay [2], in assay [4] and in assay [5] was “Active” each time.

`O=C1/C(=C/c2cc(O)c(O)c(O)c2)Oc2c(O)cccc21`: the inhibition in assay [1] worked out at 91%; in assay [3] it was 88%. Further, the inhibition result in assay [2] is “Active”.

For `O=C1/C(=C/c2ccc(O)cc2O)Cc2cc(O)cc(O)c21`, the inhibition in assay [1] stood at 72%; in assay [3], 76%. For the same compound, in assay [2], the inhibition entry is “Active”.

As to `O=C1/C(=C/c2cc(O)c(O)c(O)c2)Oc2cc(O)cc(O)c21`, the inhibition in assay [1] was found to be 99%; in assay [3], 94%. In addition, in assay [2], the inhibition entry is “Active”.
